# How the values were obtained:
# [1] = Cytotoxicity against rat NBT-T2 cells by MTT method; assay type: cell-based
# Summary of the method: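 Rat bladder epithelial NBT-T2 cells exposed to compound. Viability read by MTT, and IC50 values derived from it.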
# Bacillus subtilis [2] = assay: Antibacterial activity against Bacillus subtilis at 10 ug/disk after 24 hrs by agar-plate diffusion assay; assay type: functional; settings: read-out: IZ
# Summary of the method: (§1)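 Paper disks loaded with compound (acetone solution), 0.1 to 10 µg/disk, placed on agar plates inoculated with B. subtilis. Incubated 37 °C for 24 h, then read for zones of inhibition. All materials sterilized at 121 °C for 20 min before and after testing.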
# Bacillus subtilis [3] = assay: Antibacterial activity against Bacillus subtilis at 1 ug/disk after 24 hrs by agar-plate diffusion assay; assay type: functional; settings: read-out: IZ; summary of the method: as §1
# Bacillus subtilis [4] = assay: Antibacterial activity against Bacillus subtilis at 0.1ug/disk after 24 hrs by agar-plate diffusion assay; assay type: functional; settings: read-out: IZ; summary of the method: as §1
# Bacillus subtilis [5] = assay: Antibacterial activity against Bacillus subtilis at 5 ug/disk after 24 hrs by agar-plate diffusion assay; assay type: functional; settings: read-out: IZ; summary of the method: as §1
Compound,IC50 [1],zone of inhibition at 10 µg/disc (Bacillus subtilis [2]),zone of inhibition at 1 µg/disc (Bacillus subtilis [3]),zone of inhibition at 0.1 µg/disc (Bacillus subtilis [4]),zone of inhibition at 5 µg/disc (Bacillus subtilis [5])
Oc1ccccc1Oc1c(O)cc(Br)cc1Br,> 15 mg/L,14 mm,8 mm,6 mm,10 mm
COc1ccc(Br)cc1Oc1c(OC)ccc(Br)c1Br,–,0 mm,0 mm,0 mm,0 mm
COc1c(Br)cc(Br)cc1Oc1c(O)cc(Br)c(Br)c1Br,2.8 mg/L,10 mm,9 mm,6 mm,10 mm
Oc1ccc(Br)cc1Oc1cc(Br)cc(Br)c1O,> 15 mg/L,11 mm,6 mm,6 mm,8 mm
Oc1c(Br)cc(Br)cc1Oc1c(Br)cc(Br)c(Br)c1O,> 15 mg/L,10 mm,7 mm,0 mm,8 mm
Oc1cc(Br)ccc1Oc1cc(Br)cc(Br)c1O,8.5 mg/L,13 mm,0 mm,0 mm,7 mm
Oc1ccc(Br)cc1Oc1c(O)c(Br)cc(Br)c1Br,> 15 mg/L,17 mm,8 mm,7 mm,16 mm
COc1c(Br)c(Br)cc(Br)c1Oc1cc(Br)cc(Br)c1O,–,9 mm,9 mm,6 mm,9 mm
COc1c(Br)cc(Br)cc1Oc1ccc(Br)cc1Br,–,0 mm,0 mm,0 mm,0 mm
COc1c(Br)cc(Br)cc1Oc1c(Br)cc(Br)c(Br)c1O,–,14 mm,11 mm,6 mm,14 mm
COc1c(Br)cc(Br)cc1Oc1c(Br)cc(Br)c(Br)c1OC,–,0 mm,0 mm,0 mm,0 mm
Oc1cc(Br)cc(Br)c1Oc1cc(Br)cc(Br)c1O,> 15 mg/L,18 mm,0 mm,0 mm,16 mm
Oc1cc(Br)c(Br)c(Br)c1Oc1cc(Br)cc(Br)c1O,> 15 mg/L,16 mm,10 mm,7 mm,13 mm
Brc1cc(Br)c2c(c1)Oc1c(Br)c(Br)c(Br)c(Br)c1O2,> 15 mg/L,14 mm,12 mm,7 mm,13 mm
COc1c(Br)cc(Br)cc1Oc1c(Br)c(Br)c(Br)c(Br)c1OC,–,0 mm,0 mm,0 mm,0 mm
COc1ccc(Br)cc1Oc1c(Br)c(Br)cc(Br)c1OC,–,0 mm,0 mm,0 mm,0 mm
COc1cc(Br)c(Br)c(Br)c1Oc1cc(Br)cc(Br)c1O,–,0 mm,0 mm,0 mm,0 mm
COc1c(Br)c(Br)c(Br)c(Br)c1Oc1cc(Br)cc(Br)c1O,–,0 mm,0 mm,0 mm,0 mm
COc1c(Br)cc(Br)cc1Oc1c(Br)ccc(Br)c1OC,–,0 mm,0 mm,0 mm,0 mm
COc1cc(Br)cc(Br)c1Oc1cc(Br)cc(Br)c1OC,–,0 mm,0 mm,0 mm,0 mm
Oc1ccc(Br)cc1Oc1c(O)ccc(Br)c1Br,> 15 mg/L,18 mm,13 mm,7 mm,16 mm
COc1cc(Br)c(Br)c(Br)c1Oc1cc(Br)cc(Br)c1OC,–,0 mm,0 mm,0 mm,0 mm
Oc1c(Br)cccc1Oc1cc(Br)c(Br)c(Br)c1O,> 15 mg/L,13 mm,0 mm,0 mm,8 mm
COc1c(Br)cc(Br)cc1Oc1c(O)c(Br)c(Br)c(Br)c1Br,> 15 mg/L,13 mm,10 mm,0 mm,10 mm
COc1c(Br)cc(Br)c(Br)c1Oc1cc(Br)cc(Br)c1O,–,13 mm,7 mm,6 mm,10 mm
Oc1c(Br)cc(Br)cc1Oc1c(Br)ccc(Br)c1O,> 15 mg/L,20 mm,13 mm,7 mm,20 mm
Oc1c(Br)cc(Br)cc1Oc1c(O)c(Br)c(Br)c(Br)c1Br,> 15 mg/L,12 mm,7 mm,6 mm,12 mm

# Reference: ChEMBL document CHEMBL1142942, “Polybrominated diphenyl ethers from the Indonesian sponge Lamellodysidea herbacea” (J Nat Prod, 2007)
